This note sets out measurements from ChEMBL document CHEMBL3244024, “Synthesis and antiallergic activity of some mono- and disubstituted xanthone-2-carboxylic acids” (1978).

The structures appear in SMILES notation.

In the first assay the test system is Rattus norvegicus. The assay is described as follows: Antiallergic activity in iv dosed Sprague-Dawley rat assessed as inhibition of egg albumin-induced passive cutaneous anaphylaxis after 15 to 25 mins relative to disodium cromoglycate.
On to `CC(C)[S+]([O-])c1ccc2oc3ccc(C(=O)O)cc3c(=O)c2c1` (stereo not given), for which the RPCA relative potency worked out at 4.

As for `CS(=O)(=O)c1ccc2oc3ccc(C(=O)O)cc3c(=O)c2c1`, the RPCA relative potency came out at 7. Take `CCCCOc1cc([S+](C)[O-])cc2c(=O)c3cc(C(=O)O)ccc3oc12` (stereo not given): the RPCA relative potency stood at 260. `CC(=O)c1ccc2oc3ccc(C(=O)O)cc3c(=O)c2c1`: the RPCA relative potency was determined as 6. With `CCC(=O)c1ccc2oc3ccc(C(=O)O)cc3c(=O)c2c1`, the RPCA relative potency came to 2.

Regarding `CC(C)C(=O)c1ccc2oc3ccc(C(=O)O)cc3c(=O)c2c1`, the RPCA relative potency was 3.

Turning to `O=C(O)c1ccc2oc3ccc(C(=O)C4CC4)cc3c(=O)c2c1`, the RPCA relative potency is 3. Still for that read-out and setting: with `O=C(O)c1ccc2oc3ccc(C(=O)C4CCCC4)cc3c(=O)c2c1` the figure was 2; with `CSc1ccc2oc3ccc(C(=O)O)cc3c(=O)c2c1`, 5. Still for that read-out and setting: with `CC(C)Sc1ccc2oc3ccc(C(=O)O)cc3c(=O)c2c1` the figure was 2.

Consider `COc1cc(OC)c2oc3ccc(C(=O)O)cc3c(=O)c2c1`, for which the RPCA relative potency came to 6.

Consider `COc1cc2oc3ccc(C(=O)O)cc3c(=O)c2cc1OC`, for which the RPCA relative potency is 2.

Regarding `COc1cc(OC)c2c(=O)c3cc(C(=O)O)ccc3oc2c1`, the RPCA relative potency stood at 0.1. As for `Cc1cc(C)c2oc3ccc(C(=O)O)cc3c(=O)c2c1`, the RPCA relative potency is 1.

As for `Cc1cc2oc3ccc(C(=O)O)cc3c(=O)c2cc1C`, the RPCA relative potency turned out to be 0.2. With `Cc1ccc2oc3ccc(C(=O)O)cc3c(=O)c2c1C`, the RPCA relative potency was 0.2. Turning to `CCOc1cc([S+](C)[O-])cc2c(=O)c3cc(C(=O)O)ccc3oc12` (stereo not given), the RPCA relative potency amounted to 80. As to `CCCOc1cc([S+](C)[O-])cc2c(=O)c3cc(C(=O)O)ccc3oc12` (stereo not given), the RPCA relative potency was found to be 50. The same measure, in the same setting: with `CC(C)Oc1cc([S+](C)[O-])cc2c(=O)c3cc(C(=O)O)ccc3oc12` (stereo not given) the figure was 190. The same measure, in the same setting: the value for `CCCCCOc1cc([S+](C)[O-])cc2c(=O)c3cc(C(=O)O)ccc3oc12` (stereo not given) was 90; that for `CC(C)CCOc1cc([S+](C)[O-])cc2c(=O)c3cc(C(=O)O)ccc3oc12` (stereo not given) was 100. Consider `C[S+]([O-])c1cc(OC2CCCC2)c2oc3ccc(C(=O)O)cc3c(=O)c2c1` (stereo not given), for which the RPCA relative potency was 100. In the case of `CCCCCCCCOc1cc([S+](C)[O-])cc2c(=O)c3cc(C(=O)O)ccc3oc12` (stereo not given), the RPCA relative potency turned out to be 35. Still for that read-out and setting: with `C[S+]([O-])c1ccc2oc3ccc(C(=O)O)cc3c(=O)c2c1` (stereo not given) [TIXANOX] the figure was 25.

In the next assay the test system is Rattus norvegicus. The assay is described as follows: Antiallergic activity in iv dosed Sprague-Dawley rat assessed as inhibition of egg albumin-induced passive cutaneous anaphylaxis after 15 to 25 mins relative to disodium cromoglycate. The assay is classed as functional. The essentials:
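Reaginic antiserum from rats immunized with 1.25 mg egg albumin sc plus H. pertussis vaccine ip, bled 11 days later. Recipient rats sensitized intradermally with two antiserum dilutions in 0.1 mL saline. Challenged 24 h later iv with 1.0 mL buffered saline (pH 7.2) holding 1.0 mg albumin, 0.5% Evans blue and test compound. Usually three doses (fivefold increments), ≥5 rats per group.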
In the case of `CCCCOc1cc([S+](C)[O-])cc2c(=O)c3cc(C(=O)O)ccc3oc12` (stereo not given), the “fold change (FC)” value turned out to be 260.
